Measured values from ChEMBL document CHEMBL4622985, “Design, Synthesis, and Pharmacological Characterization of Heterobivalent Ligands for the Putative 5-HT2A/mGlu2 Receptor Complex” (J Med Chem, 2020).

biological target: T1, 5-hydroxytryptamine receptor 2A/Metabotropic glutamate receptor 2 (Homo sapiens, UniProt P28223+Q14416); experiment: Displacement of [3H]-ketanserin from human 5HT2A/mGlu2 receptor expressed in HEK293 cell membranes incubated for 2 hrs by scintillation counting method; conditions: read-out: Ki
Procedure, shortened: (§1)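 Membranes from stable HEK293 lines were homogenized and centrifuged twice at 50.000g, 4 °C, then resuspended in 50 mM Tris-HCl, 10 mM MgCl2, 0.1 mM EDTA, pH 7.4. Competition used fixed [3H]ketanserin ~1.5 nM (1.3−1.8 nM) against varied test compound, with bound/free kept <10%. Incubation ran 2 h at rt with shaking, followed by GF/C filtration. Ki was obtained by Cheng−Prusoff using saturation KD. Three independent experiments, each in duplicate.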

T1 sequence (P28223 whole entry): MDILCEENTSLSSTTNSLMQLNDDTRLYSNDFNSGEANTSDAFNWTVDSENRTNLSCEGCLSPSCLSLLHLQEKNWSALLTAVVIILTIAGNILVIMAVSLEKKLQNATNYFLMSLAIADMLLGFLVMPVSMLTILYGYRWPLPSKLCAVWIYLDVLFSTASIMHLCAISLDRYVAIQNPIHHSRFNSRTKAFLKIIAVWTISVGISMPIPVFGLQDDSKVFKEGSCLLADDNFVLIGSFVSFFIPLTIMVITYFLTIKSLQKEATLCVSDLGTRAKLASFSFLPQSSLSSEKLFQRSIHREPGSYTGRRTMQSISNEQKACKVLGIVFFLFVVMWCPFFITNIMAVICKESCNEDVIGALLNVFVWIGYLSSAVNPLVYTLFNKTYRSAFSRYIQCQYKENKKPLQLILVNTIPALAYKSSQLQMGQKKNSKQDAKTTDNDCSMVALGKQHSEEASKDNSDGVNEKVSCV
T1 sequence (Q14416 whole entry): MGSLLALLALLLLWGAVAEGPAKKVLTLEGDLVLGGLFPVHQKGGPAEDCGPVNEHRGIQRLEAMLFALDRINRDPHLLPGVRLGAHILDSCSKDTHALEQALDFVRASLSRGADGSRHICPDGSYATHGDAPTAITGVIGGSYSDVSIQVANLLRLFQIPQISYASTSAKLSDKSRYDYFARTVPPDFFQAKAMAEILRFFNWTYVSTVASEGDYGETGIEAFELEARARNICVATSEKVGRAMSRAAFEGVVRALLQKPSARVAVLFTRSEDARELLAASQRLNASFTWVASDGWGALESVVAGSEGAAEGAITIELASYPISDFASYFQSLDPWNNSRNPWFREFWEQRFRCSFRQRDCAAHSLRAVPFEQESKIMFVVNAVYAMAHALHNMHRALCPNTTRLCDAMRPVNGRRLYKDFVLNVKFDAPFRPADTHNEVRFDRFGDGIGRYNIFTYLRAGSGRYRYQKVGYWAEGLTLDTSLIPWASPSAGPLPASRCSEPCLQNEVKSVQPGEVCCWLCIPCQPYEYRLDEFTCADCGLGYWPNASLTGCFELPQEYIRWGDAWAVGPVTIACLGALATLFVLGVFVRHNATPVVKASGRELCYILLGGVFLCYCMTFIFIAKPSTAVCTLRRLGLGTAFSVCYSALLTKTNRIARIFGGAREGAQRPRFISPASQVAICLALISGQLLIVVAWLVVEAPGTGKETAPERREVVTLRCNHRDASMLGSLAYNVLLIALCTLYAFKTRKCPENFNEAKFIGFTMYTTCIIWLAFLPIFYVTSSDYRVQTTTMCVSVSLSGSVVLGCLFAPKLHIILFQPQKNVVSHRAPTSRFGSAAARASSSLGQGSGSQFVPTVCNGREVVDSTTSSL

Point of comparison: `COc1c(OCCOCCOCCOCCOCCOCCOCCOCCOCCOCCOCCOCCOc2ccc(C3CCN(c4ccn5c(CC6CC6)nnc5c4Cl)CC3)cc2)cccc1C(=O)C1CCN(CCc2ccc(F)cc2)CC1`, Ki 170 nM. Against it:
- COc1c(OCCOCCOCCOCCOCCOc2ccc(C3CCN(c4ccn5c(CC6CC6)nnc5c4Cl)CC3)cc2)cccc1C(=O)C1CCN(CCc2ccc(F)cc2)CC1 — within 1.5-fold, 180 nM
- COc1c(OCCOCCOCCOCCOCCOCCOCCOCCOCCOCCOc2ccc(C3CCN(c4ccn5c(CC6CC6)nnc5c4Cl)CC3)cc2)cccc1C(=O)C1CCN(CCc2ccc(F)cc2)CC1 — 2.4-fold lower, 70 nM

same assay, conditions: read-out: pKi (converted)

Work on `COc1c(OCCOCCOCCOCCOCCOCCOCCOCCOCCOCCOc2ccc(C3CCN(c4ccn5c(CC6CC6)nnc5c4Cl)CC3)cc2)cccc1C(=O)C1CCN(CCc2ccc(F)cc2)CC1` yielded a Ki of 72.4 nM.

biological target: T1, 5-hydroxytryptamine receptor 2A/Metabotropic glutamate receptor 2; experiment: Agonist activity at human 5HT2A/mGlu2 receptor expressed in HEK293 cells co-expressing Gqo5 assessed as increase in intracellular Ca2+ mobilization incubated for 1 hr by Fluo-4 dye based fluorescence assay; type: functional, cell-based; conditions: read-out: EC50

`COc1c(OCCOCCOCCOCCOCCOc2ccc(C3CCN(c4ccn5c(CC6CC6)nnc5c4Cl)CC3)cc2)cccc1C(=O)C1CCN(CCc2ccc(F)cc2)CC1` and `COc1c(OCCOCCOCCOCCOCCOCCOCCOCCOCCOCCOc2ccc(C3CCN(c4ccn5c(CC6CC6)nnc5c4Cl)CC3)cc2)cccc1C(=O)C1CCN(CCc2ccc(F)cc2)CC1` fall in the same range of EC50: 10000 to 50000 nM for the first, 10000 to 50000 nM for the second.

In the case of `COc1c(OCCOCCOCCOCCOCCOCCOCCOCCOCCOCCOCCOCCOc2ccc(C3CCN(c4ccn5c(CC6CC6)nnc5c4Cl)CC3)cc2)cccc1C(=O)C1CCN(CCc2ccc(F)cc2)CC1`, the EC50 is reported as 10000 to 50000 nM.

biological target: T1, 5-hydroxytryptamine receptor 2A/Metabotropic glutamate receptor 2; experiment: Antagonist activity at human 5HT2A/mGlu2 receptor expressed in HEK293 cells co-expressing Gqo5 assessed as inhibition of 5HT-induced intracellular Ca2+ mobilization incubated for 1 hr by Fluo-4 dye based fluorescence assay 5HT2A_HUMAN/GRM2_HUMAN P28223/Q14416; type: functional, cell-based; conditions: not given

Point of comparison: `COc1c(OCCOCCOCCOCCOCCOCCOCCOCCOCCOCCOc2ccc(C3CCN(c4ccn5c(CC6CC6)nnc5c4Cl)CC3)cc2)cccc1C(=O)C1CCN(CCc2ccc(F)cc2)CC1`, IC50 140 nM. Against it:
- COc1c(OCCOCCOCCOCCOCCOc2ccc(C3CCN(c4ccn5c(CC6CC6)nnc5c4Cl)CC3)cc2)cccc1C(=O)C1CCN(CCc2ccc(F)cc2)CC1 — 17-fold higher, 2400 nM
- COc1c(OCCOCCOCCOCCOCCOCCOCCOCCOCCOCCOCCOCCOc2ccc(C3CCN(c4ccn5c(CC6CC6)nnc5c4Cl)CC3)cc2)cccc1C(=O)C1CCN(CCc2ccc(F)cc2)CC1 — 2.7-fold higher, 380 nM

biological target: T2, 5-hydroxytryptamine receptor 2A (Homo sapiens, UniProt P28223); experiment: Antagonist activity at human 5HT2A receptor expressed in HEK293 cells assessed as inhibition of 5HT-induced intracellular Ca2+ mobilization incubated for 1 hr by Fluo-4 dye based fluorescence assay; type: functional, cell-based; conditions: read-out: IC50
T2 sequence (P28223 whole entry): as the sequence (P28223 whole entry) above

Point of comparison: `COc1c(OCCOCCOCCOCCOCCOCCOCCOCCOCCOCCOc2ccc(C3CCN(c4ccn5c(CC6CC6)nnc5c4Cl)CC3)cc2)cccc1C(=O)C1CCN(CCc2ccc(F)cc2)CC1`, IC50 300 nM. Against it:
- COc1c(OCCOCCOCCOCCOCCOc2ccc(C3CCN(c4ccn5c(CC6CC6)nnc5c4Cl)CC3)cc2)cccc1C(=O)C1CCN(CCc2ccc(F)cc2)CC1 — 1.5-fold higher, 450 nM
- COc1c(OCCOCCOCCOCCOCCOCCOCCOCCOCCOCCOCCOCCOc2ccc(C3CCN(c4ccn5c(CC6CC6)nnc5c4Cl)CC3)cc2)cccc1C(=O)C1CCN(CCc2ccc(F)cc2)CC1 — 1.7-fold higher, 520 nM

biological target: T1, 5-hydroxytryptamine receptor 2A/Metabotropic glutamate receptor 2; experiment: Antagonist activity at human 5HT2A/mGlu2 receptor expressed in HEK293 cells assessed as inhibition of 5HT-induced intracellular Ca2+ mobilization incubated for 1 hr by Fluo-4 dye based fluorescence assay 5HT2A_HUMAN/GRM2_HUMAN P28223/Q14416; type: functional, cell-based; conditions: read-out: IC50

Point of comparison: `COc1c(OCCOCCOCCOCCOCCOCCOCCOCCOCCOCCOc2ccc(C3CCN(c4ccn5c(CC6CC6)nnc5c4Cl)CC3)cc2)cccc1C(=O)C1CCN(CCc2ccc(F)cc2)CC1`, IC50 300 nM. Against it:
- COc1c(OCCOCCOCCOCCOCCOc2ccc(C3CCN(c4ccn5c(CC6CC6)nnc5c4Cl)CC3)cc2)cccc1C(=O)C1CCN(CCc2ccc(F)cc2)CC1 — 3.3-fold higher, 1000 nM
- COc1c(OCCOCCOCCOCCOCCOCCOCCOCCOCCOCCOCCOCCOc2ccc(C3CCN(c4ccn5c(CC6CC6)nnc5c4Cl)CC3)cc2)cccc1C(=O)C1CCN(CCc2ccc(F)cc2)CC1 — 5.3-fold higher, 1600 nM

same assay, conditions: read-out: pIC50 (converted)

`COc1c(OCCOCCOCCOCCOCCOCCOCCOCCOCCOCCOc2ccc(C3CCN(c4ccn5c(CC6CC6)nnc5c4Cl)CC3)cc2)cccc1C(=O)C1CCN(CCc2ccc(F)cc2)CC1` gave an IC50 of 309 nM.

biological target: T2, 5-hydroxytryptamine receptor 2A; experiment: Displacement of [3H]-ketanserin from human HT2A receptor expressed in HEK293 cell membranes incubated for 2 hrs by scintillation counting method; conditions: read-out: Ki; procedure, shortened: as §1

Point of comparison: `COc1c(OCCOCCOCCOCCOCCOCCOCCOCCOCCOCCOc2ccc(C3CCN(c4ccn5c(CC6CC6)nnc5c4Cl)CC3)cc2)cccc1C(=O)C1CCN(CCc2ccc(F)cc2)CC1`, Ki 79 nM. Against it:
- COc1c(OCCOCCOCCOCCOCCOc2ccc(C3CCN(c4ccn5c(CC6CC6)nnc5c4Cl)CC3)cc2)cccc1C(=O)C1CCN(CCc2ccc(F)cc2)CC1 — 1.6-fold higher, 130 nM
- COc1c(OCCOCCOCCOCCOCCOCCOCCOCCOCCOCCOCCOCCOc2ccc(C3CCN(c4ccn5c(CC6CC6)nnc5c4Cl)CC3)cc2)cccc1C(=O)C1CCN(CCc2ccc(F)cc2)CC1 — 2.5-fold higher, 200 nM

biological target: T3, Metabotropic glutamate receptor 2 (Homo sapiens, UniProt Q14416); experiment: Positive modulator activity at human mGlu2 receptor expressed in HEK293 cells co-expressing Gqo5 assessed as increase in intracellular Ca2+ mobilization incubated for 1 hr in presence of EC20 glutamate by Fluo-4 dye based fluorescence assay; type: functional, cell-based; conditions: read-out: EC50
T3 sequence (Q14416 whole entry): as the sequence (Q14416 whole entry) above

Point of comparison: `COc1c(OCCOCCOCCOCCOCCOc2ccc(C3CCN(c4ccn5c(CC6CC6)nnc5c4Cl)CC3)cc2)cccc1C(=O)C1CCN(CCc2ccc(F)cc2)CC1`, EC50 510 nM. Against it:
- COc1c(OCCOCCOCCOCCOCCOCCOCCOCCOCCOCCOc2ccc(C3CCN(c4ccn5c(CC6CC6)nnc5c4Cl)CC3)cc2)cccc1C(=O)C1CCN(CCc2ccc(F)cc2)CC1 — 1.6-fold lower, 320 nM
- COc1c(OCCOCCOCCOCCOCCOCCOCCOCCOCCOCCOCCOCCOc2ccc(C3CCN(c4ccn5c(CC6CC6)nnc5c4Cl)CC3)cc2)cccc1C(=O)C1CCN(CCc2ccc(F)cc2)CC1 — within 1.5-fold, 480 nM

biological target: T1, 5-hydroxytryptamine receptor 2A/Metabotropic glutamate receptor 2; experiment: Antagonist activity at human 5HT2A/mGlu2 receptor expressed in HEK293 cells co-expressing Gqo5 assessed as inhibition of glutamate-induced intracellular Ca2+ mobilization incubated for 1 hr by Fluo-4 dye based fluorescence assay 5HT2A_HUMAN/GRM2_HUMAN P28223/Q14416; type: functional, cell-based; conditions: not given

Point of comparison: `COc1c(OCCOCCOCCOCCOCCOCCOCCOCCOCCOCCOCCOCCOc2ccc(C3CCN(c4ccn5c(CC6CC6)nnc5c4Cl)CC3)cc2)cccc1C(=O)C1CCN(CCc2ccc(F)cc2)CC1`, IC50 700 nM. Against it:
- COc1c(OCCOCCOCCOCCOCCOc2ccc(C3CCN(c4ccn5c(CC6CC6)nnc5c4Cl)CC3)cc2)cccc1C(=O)C1CCN(CCc2ccc(F)cc2)CC1 — 2.7-fold higher, 1900 nM
- COc1c(OCCOCCOCCOCCOCCOCCOCCOCCOCCOCCOc2ccc(C3CCN(c4ccn5c(CC6CC6)nnc5c4Cl)CC3)cc2)cccc1C(=O)C1CCN(CCc2ccc(F)cc2)CC1 — 1.7-fold higher, 1200 nM

biological target: T1, 5-hydroxytryptamine receptor 2A/Metabotropic glutamate receptor 2; experiment: Displacement of [3H]-ketanserin from human 5HT2A/mGlu2 receptor expressed in HEK293 cell co-expressing Gqo5 membranes incubated for 2 hrs by scintillation counting method; type: cell-based; conditions: read-out: Ki; procedure, shortened: as §1

Point of comparison: `COc1c(OCCOCCOCCOCCOCCOCCOCCOCCOCCOCCOc2ccc(C3CCN(c4ccn5c(CC6CC6)nnc5c4Cl)CC3)cc2)cccc1C(=O)C1CCN(CCc2ccc(F)cc2)CC1`, Ki 120 nM. Against it:
- COc1c(OCCOCCOCCOCCOCCOc2ccc(C3CCN(c4ccn5c(CC6CC6)nnc5c4Cl)CC3)cc2)cccc1C(=O)C1CCN(CCc2ccc(F)cc2)CC1 — 2.7-fold higher, 320 nM
- COc1c(OCCOCCOCCOCCOCCOCCOCCOCCOCCOCCOCCOCCOc2ccc(C3CCN(c4ccn5c(CC6CC6)nnc5c4Cl)CC3)cc2)cccc1C(=O)C1CCN(CCc2ccc(F)cc2)CC1 — within 1.5-fold, 170 nM

biological target: T3, Metabotropic glutamate receptor 2; experiment: Agonist activity at human mGlu2 receptor expressed in HEK293 cells co-expressing Gqo5 assessed as increase in intracellular Ca2+ mobilization incubated for 1 hr by Fluo-4 dye based fluorescence assay; type: functional, cell-based; conditions: read-out: EC50

Point of comparison: `COc1c(OCCOCCOCCOCCOCCOCCOCCOCCOCCOCCOc2ccc(C3CCN(c4ccn5c(CC6CC6)nnc5c4Cl)CC3)cc2)cccc1C(=O)C1CCN(CCc2ccc(F)cc2)CC1`, EC50 1200 nM. Against it:
- COc1c(OCCOCCOCCOCCOCCOc2ccc(C3CCN(c4ccn5c(CC6CC6)nnc5c4Cl)CC3)cc2)cccc1C(=O)C1CCN(CCc2ccc(F)cc2)CC1 — within 1.5-fold, 1600 nM
- COc1c(OCCOCCOCCOCCOCCOCCOCCOCCOCCOCCOCCOCCOc2ccc(C3CCN(c4ccn5c(CC6CC6)nnc5c4Cl)CC3)cc2)cccc1C(=O)C1CCN(CCc2ccc(F)cc2)CC1 — 2.1-fold higher, 2500 nM
